Test results as given in ChEMBL document CHEMBL1772991, “Synthesis and structure-activity relationship of tricyclic carboxylic acids as novel anti-histamines” (Bioorg Med Chem, 2011).

Assays:
Histamine H1 receptor = Histamine H1 receptor (Homo sapiens, UniProt P35367); experiment: Displacement of [3H]pyrilamine from human histamine H1 receptor expressed in CHO-K1 cells after 60 mins by scintillation counting; type: cell-based
Mus musculus [1] = species on record: Mus musculus; experiment: Ex vivo receptor occupancy of histamine H1 receptor in mouse brain at ED70 after 30 mins by scintillation counting; type: functional
[2] = Permeability from apical to basolateral side of human Caco2 cells after 120 mins; conditions: Caco-2
Mus musculus [3] = experiment: Antiinflammatory activity in ovalbumin-sensitized BALB/c mouse biphasic allergic model assessed as late type reaction at 10 mg/kg, po administered 1 hr before ovalbumin challenge measured 24 hrs after elicitation by ear swelling assay; type: functional
Procedure, shortened: (§1)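 Female Balb/c mice, 8 weeks old, sensitized i.p. with OVA plus alum. Two weeks later, compound given orally as a 0.5% methylcellulose suspension at 10 mg/kg, 1 h before intradermal OVA into the ear.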

Mus musculus [4] = experiment: Antiinflammatory activity in ovalbumin-sensitized BALB/c mouse biphasic allergic model assessed as immediate type reaction at 10 mg/kg, po administered 1 hr before ovalbumin challenge measured 1 hr after elicitation by ear swelling assay; type: functional; procedure, shortened: as §1
Mus musculus [5] = species on record: Mus musculus; experiment: animal or person; type: functional; conditions: ddY, po
Mus musculus [6] = experiment: In vivo antihistaminic activity at histamine H1 receptor in ddY mouse assessed as inhibition of histamine-induced skin vascular permeability at 3 mg/kg, po administered 1 hr before histamine challenge by Evan's blue staining; type: functional
Procedure, shortened: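 Female ddY mice, 8 weeks old, dosed orally at 3 mg/kg as a suspension in 0.5% methylcellulose, 1 h before intradermal histamine ([…]) into back skin, following i.v. Evans blue. Mice sacrificed 30 min after histamine; dyed area measured. % inhibition, mean ± SE of six mice.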

[7] = Oral bioavailability in fasted rat at 10 mg/kg after 24 hrs; type: ADME, organism-based; conditions: in vivo
Procedure, shortened: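 Fasted male rats (n = 3 per route). Dosing: 1 mg/kg i.v. in 5% glucose/0.1 N HCl (9:1), or 10 mg/kg p.o. as a 0.5% methylcellulose suspension. Jugular blood sampled up to 24 h (po: 15, 30 min, 1, 2, 4, 6, 24 h) and plasma stored at -70 °C. AUCs taken from plasma concentration–time courses. BA = (AUCpo/Dpo)/(AUCiv/Div) × 100.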

Homo sapiens = species on record: Homo sapiens; experiment: Ratio of IC50 for human adrenergic alpha1 to IC50 for human histamine H1 receptor
[8] = molecular target: T1, Adrenergic receptor alpha-1 (Homo sapiens, UniProt P35348+P25100+P35368); experiment: Displacement of [3H]prazosin from human adrenergic alpha1 expressed in CHO-K1 cells after 30 mins by scintillation counting; type: cell-based
T1 sequence (P35348 whole entry): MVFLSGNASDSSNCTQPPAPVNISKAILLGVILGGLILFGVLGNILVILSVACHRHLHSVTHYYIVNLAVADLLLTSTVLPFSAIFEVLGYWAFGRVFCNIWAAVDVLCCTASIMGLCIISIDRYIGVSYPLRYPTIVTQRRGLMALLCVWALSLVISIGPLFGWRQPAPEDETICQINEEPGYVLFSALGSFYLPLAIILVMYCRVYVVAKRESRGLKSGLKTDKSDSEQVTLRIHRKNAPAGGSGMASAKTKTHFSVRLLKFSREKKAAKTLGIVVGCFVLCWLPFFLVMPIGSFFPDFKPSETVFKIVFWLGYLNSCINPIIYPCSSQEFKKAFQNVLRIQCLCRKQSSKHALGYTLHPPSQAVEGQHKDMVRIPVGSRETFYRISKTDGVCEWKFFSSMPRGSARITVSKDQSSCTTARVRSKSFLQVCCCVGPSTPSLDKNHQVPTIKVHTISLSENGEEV
T1 sequence (P25100 whole entry): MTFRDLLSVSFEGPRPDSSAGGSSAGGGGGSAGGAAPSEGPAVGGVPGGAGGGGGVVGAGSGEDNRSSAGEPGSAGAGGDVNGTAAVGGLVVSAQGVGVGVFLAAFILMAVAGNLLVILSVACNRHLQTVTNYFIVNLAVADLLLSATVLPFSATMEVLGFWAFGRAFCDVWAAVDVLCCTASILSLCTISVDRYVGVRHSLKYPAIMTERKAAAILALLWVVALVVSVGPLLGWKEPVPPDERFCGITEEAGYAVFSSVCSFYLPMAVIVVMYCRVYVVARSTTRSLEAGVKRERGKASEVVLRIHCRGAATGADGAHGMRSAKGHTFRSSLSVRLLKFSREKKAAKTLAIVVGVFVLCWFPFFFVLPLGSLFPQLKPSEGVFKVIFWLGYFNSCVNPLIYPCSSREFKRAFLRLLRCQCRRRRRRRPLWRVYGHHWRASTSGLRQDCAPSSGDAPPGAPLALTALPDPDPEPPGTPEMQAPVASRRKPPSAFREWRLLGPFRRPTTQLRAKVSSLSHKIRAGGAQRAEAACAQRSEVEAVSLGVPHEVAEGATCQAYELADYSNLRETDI
T1 sequence (P35368 whole entry): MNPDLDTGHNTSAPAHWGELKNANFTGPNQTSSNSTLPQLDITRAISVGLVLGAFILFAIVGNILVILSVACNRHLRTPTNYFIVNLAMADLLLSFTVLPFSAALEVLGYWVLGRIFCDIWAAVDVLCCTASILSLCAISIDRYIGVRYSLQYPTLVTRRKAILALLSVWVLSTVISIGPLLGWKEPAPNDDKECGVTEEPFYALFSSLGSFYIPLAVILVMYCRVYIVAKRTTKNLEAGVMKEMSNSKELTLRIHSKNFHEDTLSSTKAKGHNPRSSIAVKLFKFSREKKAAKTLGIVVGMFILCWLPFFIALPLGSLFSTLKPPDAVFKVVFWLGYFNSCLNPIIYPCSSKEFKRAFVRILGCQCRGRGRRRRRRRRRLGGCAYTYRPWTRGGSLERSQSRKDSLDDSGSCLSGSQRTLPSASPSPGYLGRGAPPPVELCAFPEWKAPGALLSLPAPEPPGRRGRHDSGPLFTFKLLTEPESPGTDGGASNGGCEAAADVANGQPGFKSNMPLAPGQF
Procedure, shortened: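 Membranes from stable recombinant CHO-K1 cells expressing human α1 adrenoceptor were incubated with graded compound concentrations and 0.3 nM [3H]-prazosin in 50 mM Tris-HCl pH 7.6 for 30 min at room temperature. Nonspecific binding was defined with 1 µM prazosin. Samples were filtered on GF/B, washed and scintillation counted; specific binding is total minus nonspecific. Single experiment.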

Chain of Histamine H1 receptor (P35367 whole entry): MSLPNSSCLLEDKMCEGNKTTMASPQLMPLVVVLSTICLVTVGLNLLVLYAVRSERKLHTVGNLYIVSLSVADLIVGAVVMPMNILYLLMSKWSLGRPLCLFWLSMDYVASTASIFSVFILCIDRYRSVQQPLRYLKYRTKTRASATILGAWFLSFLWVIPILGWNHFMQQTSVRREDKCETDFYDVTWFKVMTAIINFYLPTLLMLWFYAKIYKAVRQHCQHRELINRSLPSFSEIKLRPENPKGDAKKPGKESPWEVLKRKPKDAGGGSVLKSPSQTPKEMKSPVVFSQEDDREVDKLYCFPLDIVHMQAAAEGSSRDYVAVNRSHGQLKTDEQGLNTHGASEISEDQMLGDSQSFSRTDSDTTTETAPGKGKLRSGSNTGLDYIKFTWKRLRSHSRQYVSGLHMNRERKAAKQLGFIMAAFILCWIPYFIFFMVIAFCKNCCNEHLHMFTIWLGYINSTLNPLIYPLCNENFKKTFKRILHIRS

SMILES: Cn1c(N2CCN(CCCN3c4ccccc4COc4ccc(C(=O)O)cc43)CC2)cc(=O)n(C)c1=O
- IC50 (Histamine H1 receptor): 140 nM
- Activity (Mus musculus [1]): 20%

SMILES: Cn1c(N2CCCN(CC/C=C3/c4ccccc4COc4ccc(C(=O)O)cc43)CC2)cc(=O)n(C)c1=O
- IC50 (Histamine H1 receptor): 63 nM
- Papp A→B at 2 h [2]: 3.8 ×10⁻⁶ cm/s

SMILES: CN1CCC(=C2c3ccccc3CC(=O)c3sccc32)CC1 [KETOTIFEN]
- inhibition in vivo at 10 mg/kg (Mus musculus [3]): 3%
- inhibition in vivo at 10 mg/kg (Mus musculus [4]): 119%
- ED70 (Mus musculus [5]): 0.067 mg/kg

SMILES: Cn1c(N2CCCN(CCCN3c4ccccc4CCc4ccc(C(C)(C)C(=O)O)cc43)CC2)cc(=O)n(C)c1=O
- inhibition in vivo at 3 mg/kg (Mus musculus [6]): 67%
- bioavailability [7]: 14%
- IC50 (Histamine H1 receptor): 75 nM
- Papp A→B at 2 h [2]: 7 ×10⁻⁶ cm/s

SMILES: Cn1c(N2CCN(CC/C=C3/c4ccccc4CCc4ccc(CC(=O)O)cc43)CC2)cc(=O)n(C)c1=O
- IC50 (Histamine H1 receptor): 195 nM
- Papp A→B at 2 h [2]: 14.7 ×10⁻⁶ cm/s

SMILES: Cn1c(N2CCCN(CCCN3c4ccccc4CCc4ccc(CC(=O)O)cc43)CC2)cc(=O)n(C)c1=O
- IC50 (Histamine H1 receptor): 54 nM
- Papp A→B at 2 h [2]: 2.6 ×10⁻⁶ cm/s

SMILES: Cn1c(N2CCN(CC/C=C3/c4ccccc4COc4ccc(CC(=O)O)cc43)CC2)cc(=O)n(C)c1=O
- inhibition in vivo at 3 mg/kg (Mus musculus [6]): 53%
- Ratio IC50 (Homo sapiens): 57
- IC50 [8]: 4800 nM
- bioavailability [7]: 76%
- inhibition in vivo at 10 mg/kg (Mus musculus [3]): 78%
- IC50 (Histamine H1 receptor): 84 nM
- Papp A→B at 2 h [2]: 7.3 ×10⁻⁶ cm/s
- inhibition in vivo at 10 mg/kg (Mus musculus [4]): 105%

SMILES: Cn1c(N2CCCN(CC/C=C3/c4ccccc4CCc4ccc(CC(=O)O)cc43)CC2)cc(=O)n(C)c1=O
- IC50 (Histamine H1 receptor): 135 nM
- Papp A→B at 2 h [2]: 4.8 ×10⁻⁶ cm/s

SMILES: Cn1c(N2CCCN(CCCN3c4cc(C(=O)O)ccc4COc4ccccc43)CC2)cc(=O)n(C)c1=O
- IC50 (Histamine H1 receptor): 530 nM
- Papp A→B at 2 h [2]: 1.6 ×10⁻⁶ cm/s

SMILES: Cn1c(N2CCCN(CCCN3c4ccccc4CCc4ccc(C(=O)O)cc43)CC2)cc(=O)n(C)c1=O
- inhibition in vivo at 3 mg/kg (Mus musculus [6]): 50%
- bioavailability [7]: 33%
- inhibition in vivo at 10 mg/kg (Mus musculus [3]): 46%
- IC50 (Histamine H1 receptor): 70 nM
- Papp A→B at 2 h [2]: 4.4 ×10⁻⁶ cm/s
- inhibition in vivo at 10 mg/kg (Mus musculus [4]): 30%

SMILES: Cn1c(N2CCN(CC/C=C3\c4ccccc4COc4ccc(CC(=O)O)cc43)CC2)cc(=O)n(C)c1=O
- IC50 (Histamine H1 receptor): 540 nM
- Papp A→B at 2 h [2]: 4.7 ×10⁻⁶ cm/s

SMILES: Cn1c(N2CCN(CCCN3c4ccccc4Sc4ccc(CC(=O)O)cc43)CC2)cc(=O)n(C)c1=O
- inhibition in vivo at 3 mg/kg (Mus musculus [6]): 82%
- Ratio IC50 (Homo sapiens): 11
- IC50 [8]: 430 nM
- inhibition in vivo at 10 mg/kg (Mus musculus [3]): 64%
- Activity (Mus musculus [1]): 38%
- inhibition in vivo at 10 mg/kg (Mus musculus [4]): 73%
- ED70 (Mus musculus [5]): 1.61 mg/kg

SMILES: Cn1c(N2CCCN(CC/C=C3/c4ccccc4COc4ccc(CC(=O)O)cc43)CC2)cc(=O)n(C)c1=O
- inhibition in vivo at 3 mg/kg (Mus musculus [6]): 32%
- IC50 (Histamine H1 receptor): 92 nM
- Papp A→B at 2 h [2]: 4 ×10⁻⁶ cm/s

SMILES: Cn1c(N2CCN(CC/C=C3/c4ccccc4COc4ccc(C(=O)O)cc43)CC2)cc(=O)n(C)c1=O
- IC50 (Histamine H1 receptor): 325 nM

SMILES: Cn1c(N2CCN(CCCN3c4ccccc4COc4ccc(CC(=O)O)cc43)CC2)cc(=O)n(C)c1=O
- IC50 (Histamine H1 receptor): 255 nM
- Papp A→B at 2 h [2]: 3 ×10⁻⁶ cm/s

SMILES: Cn1c(N2CCCN(CCCN3c4ccccc4COc4ccc(C(C)(C)C(=O)O)cc43)CC2)cc(=O)n(C)c1=O
- IC50 (Histamine H1 receptor): 150 nM
- Papp A→B at 2 h [2]: 4.6 ×10⁻⁶ cm/s

SMILES: Cn1c(N2CCCN(CC/C=C3/c4ccccc4CCc4ccc(C(=O)O)cc43)CC2)cc(=O)n(C)c1=O
- IC50 (Histamine H1 receptor): 153 nM
- Papp A→B at 2 h [2]: 6.9 ×10⁻⁶ cm/s

SMILES: CC(C(=O)O)c1ccc2c(c1)N(CCCN1CCCN(c3cc(=O)n(C)c(=O)n3C)CC1)c1ccccc1CO2 (stereo not drawn)
- IC50 (Histamine H1 receptor): 128 nM
- Papp A→B at 2 h [2]: 1.9 ×10⁻⁶ cm/s

SMILES: CC(C)(C(=O)O)c1ccc(C(O)CCCN2CCC(C(O)(c3ccccc3)c3ccccc3)CC2)cc1 (stereo not drawn) [FEXOFENADINE]
- inhibition in vivo at 10 mg/kg (Mus musculus [3]): 6%
- Activity (Mus musculus [1]): 12%
- inhibition in vivo at 10 mg/kg (Mus musculus [4]): 61%

SMILES: Cn1c(N2CCCN(CCCN3c4ccccc4COc4ccc(C(=O)O)cc43)CC2)cc(=O)n(C)c1=O
- inhibition in vivo at 3 mg/kg (Mus musculus [6]): 87%
- bioavailability [7]: 23%
- IC50 (Histamine H1 receptor): 41 nM
- Papp A→B at 2 h [2]: 6.3 ×10⁻⁶ cm/s

SMILES: Cn1c(N2CCCN(CCCN3c4ccccc4COc4ccc(CC(=O)O)cc43)CC2)cc(=O)n(C)c1=O
- IC50 (Histamine H1 receptor): 128 nM
- Papp A→B at 2 h [2]: 1.6 ×10⁻⁶ cm/s
